# Bioassay records as filed in PubChem BioAssay.
# Most compounds without a hit are left out; they make up all but 4.6% or so of the library.
# TAAR1 antagonist: human TAAR1 antagonism; Q96RJ0; CHO RD-HGA16 TAAR1, Fluo-8 calcium fluorescence, antagonist; inhibition, % at 3 µM; 1.5% of 360,000 active; AID 624466;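 active = inhibition above a per-plate cutoff, the mean inhibition of test compounds on that plate plus 3 SD, cut at about 49% in these data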;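 also: 0% = DMSO plus EC80 beta-PEA response and 100% = DMSO alone without agonist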
# Target sequence (Q96RJ0 whole entry, looked up): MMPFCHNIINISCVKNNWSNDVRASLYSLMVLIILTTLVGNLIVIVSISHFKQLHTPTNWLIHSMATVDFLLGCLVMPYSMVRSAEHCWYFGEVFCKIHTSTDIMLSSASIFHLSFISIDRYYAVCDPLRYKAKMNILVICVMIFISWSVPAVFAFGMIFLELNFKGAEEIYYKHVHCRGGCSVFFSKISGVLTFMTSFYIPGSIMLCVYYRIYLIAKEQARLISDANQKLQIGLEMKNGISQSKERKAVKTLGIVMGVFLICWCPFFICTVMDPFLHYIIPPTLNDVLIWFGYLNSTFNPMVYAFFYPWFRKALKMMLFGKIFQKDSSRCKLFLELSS
#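 Material: RD-HGA16 CHO cells with stable hTAAR1 and Gα16; Dosing: single nominal final test compound concentration of 3 µM; Schedule: seeding 17-24 h prior, 75-min 37 °C, 30-min RT dye loading; Detection: kinetic Fluo-8 calcium fluorescence measurement; Measure: % inhibition from peak post-agonist over basal fluorescence ratio; Benchmarks: vehicle and agonist controls.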
# TAAR1 agonist: agonists of human TAAR1; 0.99% of 360,000 active; Q96RJ0; activation, % at 3 µM; CHO RD-HGA16 TAAR1, Fluo-8 calcium fluorescence; vehicle wells 0%, saturating PEA agonist 100%;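 active = activation above the mean activation of all test compounds in the run plus 3 SD, cut at about 38% in these data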
#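 System: CHO-derived RD-HGA16 cells with stable Gα16 and human TAAR1 / Times: 17-24 h plating, Fluo-8 75 min 37 °C, 30 min RT / Technique: calcium-sensitive Fluo-8 signal, excitation 470-495, emission 515-575 nm / Measure: % activation relative to PEA EC100 response / Benchmarks: DMSO and PEA EC100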
# GPR7 antag: blocks human GPR7 receptor signaling; AID 1861; P48145; GPR7-expressing cells, fluorescence antagonist assay; 1.1% of 290,000 active; inhibition, % at 4.4 µM; in the data active = inhibition above about 16%, passing the limit was not always enough;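 also: cells stimulated with the agonist NPW; 0% = agonist with vehicle and 100% = vehicle without agonist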
# OX1R antag-1: antagonists of human orexin 1 receptor; O43613; CHO/OX1R cells, Fluo-8 calcium fluorescence, orexin A; inhibition, % at 5 µM; 0.43% of 330,000 active; AID 434989;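 active = inhibition above its plate's threshold, mean inhibition of all tested compounds on the plate plus 3 SD, cut at about 37% in these data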;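 also: 0% = orexin A challenge wells and 100% = SB-334867-A antagonist wells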
# Target sequence (O43613 whole entry, looked up): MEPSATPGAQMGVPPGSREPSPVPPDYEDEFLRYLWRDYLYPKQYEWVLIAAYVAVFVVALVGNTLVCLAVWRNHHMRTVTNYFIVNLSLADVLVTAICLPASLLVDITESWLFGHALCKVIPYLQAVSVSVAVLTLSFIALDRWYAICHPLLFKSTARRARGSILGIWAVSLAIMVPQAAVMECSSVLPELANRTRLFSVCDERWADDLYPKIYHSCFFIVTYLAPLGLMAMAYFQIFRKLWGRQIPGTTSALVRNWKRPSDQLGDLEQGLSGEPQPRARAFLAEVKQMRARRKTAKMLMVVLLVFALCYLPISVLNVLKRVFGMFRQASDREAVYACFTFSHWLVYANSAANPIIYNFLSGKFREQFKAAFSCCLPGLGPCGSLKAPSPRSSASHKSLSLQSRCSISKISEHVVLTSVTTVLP
# OX1R antag-2: blocks the human orexin 1 receptor; O43613; OX1R-expressing cells, FRET antagonist read-out; inhibition, % at 6.6 µM; 1.8% of 330,000 active; in the data active = inhibition mostly above about 38%, no sharp cut-off; inactive = mostly below about 40%;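 also: 0% = agonist challenge alone and 100% = reference antagonist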
# CHO parental Ca: counter-screen: ATP calcium response change in parental CHO cells. 0.63% of 330,000 active. parental CHO-K1, ATP-induced calcium, Fluo-8 fluorescence. AID 463079. inhibition, % at 5.6 µM;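 active = inhibition above that plate's mean sample inhibition plus 3 SD, cut at about 26% in these data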;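 also: 0% = ATP-challenged DMSO wells and 100% = DMSO wells without ATP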
#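 Assay system – parental CHO cells · Reagent – ATP stimulus · Detection – intracellular calcium via Fluo-8 no-wash fluorescent dye · Evaluation – percent inhibition of ATP-evoked calcium rise, normalized to controls · Controls – ATP wells versus no-ATP DMSO wells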
# nonsel antag count: nonselective antagonist in TAAR1 antagonist counter-screen. shares compounds with TAAR1 antagonist. counterscreen cell line, calcium fluorescence, antagonist mode. inhibition, % at 3 µM. 77% of 2,400 active. AID 651780; in the data active = inhibition above about 22%;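 also: CHO-Ga16 host cells stimulated with ATP at an EC80 level; 0% = agonist EC80 plus vehicle and 100% = vehicle without agonist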
# TAAR1 ant conf: confirmation of human TAAR1 antagonists | shares compounds with TAAR1 antagonist | TAAR1-expressing cells, fluorescence antagonist read-out | inhibition, % at 3 µM | 40% of 2,400 active | AID 651785; in the data active = inhibition above about 49%;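 also: CHO-Ga16 host cells challenged with agonist PEA near its EC80; 0% = agonist at EC80 plus vehicle and 100% = vehicle with no agonist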
# Ga16 nonsel ag: counter-screen for TAAR1 antagonists: nonselective Ga16 agonists. Ga16-expressing cells, calcium fluorescence, agonist counterscreen. AID 651953. 18% of 2,400 active. activation, % at 3 µM. shares compounds with TAAR1 antagonist; in the data active = activation above about 12%;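 also: 0% = vehicle wells and 100% = saturating stimulus response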
# TAAR1 ag counter: TAAR1 agonism, antagonist counter-screen | hTAAR1 cell line, fluorescence activation, agonist mode | shares compounds with TAAR1 antagonist | 2% of 2,400 active | activation, % at 3 µM; in the data active = activation above about 37%;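 also: CHO cells stably expressing TAAR1 with calcium dye readout; 0% = DMSO vehicle and 100% = full agonist response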
# Numbers without * were called inactive; nt = no result shown.
SMILES,TAAR1 antagonist,TAAR1 agonist,GPR7 antag,OX1R antag-1,OX1R antag-2,CHO parental Ca,nonsel antag count,TAAR1 ant conf,Ga16 nonsel ag,TAAR1 ag counter
Cc1ccc(Cl)cc1N1CCN(C(=O)CSc2nnc3n2C(C)(C)Cc2ccccc2-3)CC1,60.0*,18.9,-11.9,76.9*,104.3*,76.6*,44.4*,48.4,10.6,5.7
C[C@H]1COc2cc(NCCO)ccc2S(=O)(=O)N1,-12.1,1.1,nt,nt,nt,nt,nt,nt,nt,nt
Cc1ccc(OCC(=O)Nc2cccc(-c3nnc(-c4ccccc4)o3)c2)cc1,68.7*,15.0,-0.2,-8.4,-2.8,-3.5,35.4*,64.8*,7.1,3.9
CCN(CC(=O)Nc1ccc(NC(C)=O)cc1)C(=O)c1oc2c(ccc3ccccc32)c1C,64.2*,33.0,nt,-16.1,3.1,-27.2,38.8*,61.3*,18.1*,27.7
CCOC(=O)C1=C(COC(=O)/C=C/c2cccc([N+](=O)[O-])c2)NC(=O)NC1C (stereo not drawn),58.4*,24.0,nt,-21.2,20.6,-10.6,20.9,56.3*,14.7*,19.8
CC1(C)C(=O)N(CCN2CCC(C(=O)c3ccc(F)cc3)CC2)c2ccccc21,86.9*,12.8,nt,-16.5,18.6,-13.6,36.7*,56.5*,12.1*,10.5
CC12CCC3C(CCC4CC(O)CCC43C)C1CC(O)C2 (stereo not drawn),78.8*,20.0,nt,nt,nt,nt,35.0*,56.4*,11.8*,9.8
O=C(NCc1ccccc1)C1=C[C@H](c2ccc3c(c2)OCO3)C[C@H](OCc2ccc(CO)cc2)O1,58.9*,9.6,nt,-13.3,29.9,-11.6,24.7*,32.4,3.1,2.8
O=[N+]([O-])c1ccc(N/N=C/c2c[nH]c3ccccc23)cc1,89.4*,25.1,21.5,45.0,10.6,47.0*,35.7*,62.7*,17.6*,9.4
CCOC(=O)c1c(C)[nH]c(C(=O)N/N=C/c2cccc(OC)c2)c1C,55.0*,17.0,5.9,-29.1,14.9,-8.6,20.8,41.3,11.5,12.4
COc1ccc(S(=O)(=O)NCc2csc(-c3cccnc3)n2)cc1,-10.9,1.0,6.5,-7.5,13.1,-10.7,nt,nt,nt,nt
Cc1ccc(C(=O)Nc2cccc(N3C(=O)C4CCC(C)CC4C3=O)c2)cc1 (stereo not drawn),71.3*,11.9,-18.3,-7.0,14.0,-15.3,31.0*,50.3*,7.5,4.7
CCN(CC)C(=O)c1[nH]cnc1C(=O)NCC(=O)OCc1ccccc1,70.8*,24.6,-9.5,-10.0,17.0,-5.3,25.2*,52.4*,9.5,8.5
COc1ccccc1N(C)S(=O)(=O)c1ccc(C(=O)NCc2ccc3c(c2)OCO3)cc1,66.7*,18.4,-5.9,-14.7,17.1,13.4,31.2*,53.5*,10.8,11.8
CN(c1ccccc1)S(=O)(=O)c1cc(C(=O)N2CCN(c3ccccn3)CC2)ccc1Cl,59.5*,7.4,-13.9,-25.8,15.3,-11.2,18.8,33.7,6.3,4.5
C[C@@H]1CCCCO[C@@H](CN(C)C(=O)NC2CCCCC2)[C@@H](C)CN([C@H](C)CO)C(=O)c2cc(N(C)C)ccc2O1,-3.1,-0.8,nt,nt,nt,nt,nt,nt,nt,nt
CCCOC(=O)c1c(-c2ccc(OC)cc2)oc2ccc(-c3ccc(OC)nc3)cc12,nt,nt,-20.8,-24.7,11.5,-14.4,-0.4,nt,5.4,nt
COc1ccc(-n2nc(C(=O)NCC(=O)N3CCC(C)CC3)c3ccccc3c2=O)cc1Cl,48.6*,3.4,8.2,-125.3,15.1,-23.2,17.3,34.7,5.4,1.5
COc1ccc(N2C[C@@]3(O)CC[C@@H](O)[C@@H](OC)[C@@H]3[C@@]2(C)[C@H](O)CC=C(C)C)cc1,-6.8,-0.1,nt,nt,nt,nt,nt,nt,nt,nt
COc1cccc(N2CCN(CC(=O)Nc3ccccc3C(=O)NCc3ccccc3)CC2)c1,66.1*,29.0,nt,-7.4,1.5,-22.6,24.4*,56.2*,8.4,14.9
COc1ccc(Nc2nc(-c3cccs3)nc3ccccc23)cc1S(=O)(=O)N1CCOCC1,70.6*,15.1,nt,-4.6,40.5,4.4,30.5*,49.3*,10.2,7.3
COc1ccc(N2C(=NC(=O)C3CCCCC3)SC3CS(=O)(=O)CC32)c(OC)c1 (stereo not drawn),-8.7,1.5,3.6,-16.7,5.7,-4.3,nt,nt,nt,nt
O=C(N/N=C/c1ccc([N+](=O)[O-])o1)C(=O)Nc1ccc(C(=O)O)cc1,-12.4,-1.8,-4.4,-7.1,59.9,-2.6,nt,nt,nt,nt
COc1ccc(C(=O)N2CCC[C@@H]2C(=O)N2CCC[C@@H]2C(=O)NCc2ccccc2)cc1F,-10.0,3.1,nt,nt,nt,nt,nt,nt,nt,nt
Cc1sc2ncnc(N3CCC(C(=O)N(C)CC(=O)Nc4cccc(F)c4)CC3)c2c1C,67.7*,17.6,nt,nt,nt,nt,32.4*,54.8*,12.7*,11.5
SMILES,TAAR1 antagonist,TAAR1 agonist,GPR7 antag,OX1R antag-1,OX1R antag-2,CHO parental Ca,nonsel antag count,TAAR1 ant conf,Ga16 nonsel ag,TAAR1 ag counter
O=C(OCC(=O)N1CCN(C(=O)c2ccco2)CC1)c1cc(-c2ccccc2)nc2ccccc12,57.0*,8.4,-5.5,-22.7,33.1,-37.4,25.6*,35.7,6.2,0.4
O=C(NCc1ccco1)c1cc([N+](=O)[O-])ccc1N1CCCCC1,-10.7,2.9,6.5,-23.3,34.1,-11.1,nt,nt,nt,nt
CC(C)S(=O)(=O)N1CCCC(c2cc(C(=O)NCc3ccccc3)no2)C1 (stereo not drawn),-16.7,0.8,nt,nt,nt,nt,nt,nt,nt,nt
COC(=O)CSc1ncnc2scc(-c3ccccc3)c12,-14.0,-2.2,3.2,-8.8,15.7,-15.8,nt,nt,nt,nt
COC(=O)N1C[C@H](OCc2ccccc2)[C@H]2C[C@@H]1c1ccccc1O2,-20.3,-1.2,nt,nt,nt,nt,nt,nt,nt,nt
CC(C)c1ccc(/C=N/NC(=O)c2ccc(-n3cnnn3)cc2)cc1,66.2*,16.4,nt,nt,nt,nt,32.3*,47.9,9.0,7.8
COC(=O)[C@]12C[C@H](CC(=O)NCc3ccccc3)C(=O)N(Cc3ccc4c(c3)OCO4)C1=C[C@H](COCc1ccccc1)O[C@@H]2C,6.3,0.3,nt,nt,nt,nt,nt,nt,nt,nt
